IDE cell inh – human IDE inhibitors in live cells, primary screen, fluorescence polarization, HEK cells, FAbetaB substrate | Insulin-degrading enzyme (Homo sapiens), P14735 | hit rate 0.41% among 320,000 | FAbetaB cleavage | inhibition, % at 5.59 µM;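 active means percent inhibition above the average of all tested compounds plus 3 SD, set per screening campaign, cut at about 16% in these data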;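 further: IDE supplied by intact live HEK cells; FP after avidin binding of uncleaved biotin substrate so inhibition keeps polarization high; 0% = DMSO wells and 100% = 60 µM reference IDE inhibitor Ii1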
Target sequence (P14735 whole entry, looked up): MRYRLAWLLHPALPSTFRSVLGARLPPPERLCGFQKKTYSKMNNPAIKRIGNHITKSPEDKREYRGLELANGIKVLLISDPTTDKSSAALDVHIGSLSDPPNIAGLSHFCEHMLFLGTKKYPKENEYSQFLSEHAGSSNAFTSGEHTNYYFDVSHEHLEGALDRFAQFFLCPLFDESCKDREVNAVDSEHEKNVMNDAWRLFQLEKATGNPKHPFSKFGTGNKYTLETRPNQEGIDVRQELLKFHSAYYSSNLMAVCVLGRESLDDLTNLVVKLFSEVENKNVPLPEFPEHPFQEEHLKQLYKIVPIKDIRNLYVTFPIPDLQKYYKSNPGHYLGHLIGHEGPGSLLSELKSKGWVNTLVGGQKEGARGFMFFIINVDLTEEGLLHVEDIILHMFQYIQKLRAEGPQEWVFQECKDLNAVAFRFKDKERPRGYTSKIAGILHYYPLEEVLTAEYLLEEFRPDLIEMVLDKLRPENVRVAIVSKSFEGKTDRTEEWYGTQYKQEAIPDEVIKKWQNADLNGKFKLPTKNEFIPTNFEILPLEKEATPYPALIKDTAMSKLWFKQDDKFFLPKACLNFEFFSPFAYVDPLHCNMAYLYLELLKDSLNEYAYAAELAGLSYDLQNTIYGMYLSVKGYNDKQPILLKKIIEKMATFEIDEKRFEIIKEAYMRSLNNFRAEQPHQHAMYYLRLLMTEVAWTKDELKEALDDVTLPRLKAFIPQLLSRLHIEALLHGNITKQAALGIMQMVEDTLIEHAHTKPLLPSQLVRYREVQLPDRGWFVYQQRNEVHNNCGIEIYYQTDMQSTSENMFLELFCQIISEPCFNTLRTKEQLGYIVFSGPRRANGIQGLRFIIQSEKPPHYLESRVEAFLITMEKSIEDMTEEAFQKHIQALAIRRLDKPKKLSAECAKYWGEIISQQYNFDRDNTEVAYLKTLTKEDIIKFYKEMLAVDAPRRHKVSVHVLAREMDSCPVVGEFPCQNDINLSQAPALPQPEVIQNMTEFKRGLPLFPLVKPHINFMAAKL
UBC13 polyUb – UBC13 polyubiquitin chain formation inhibitors, primary screen, biochemical, TR-FRET, uHTS; inhibition, % at 20 µM; hit rate 0.47% among 330,000; in the data active means inhibition above about 45%, passing the limit was not always enough
PHOSPHO1 inh – PubChem AID 1565; hit rate 1.1% among 290,000; Phosphoethanolamine/phosphocholine phosphatase (Homo sapiens), Q8TCT1; recombinant PHOSPHO1, absorbance phosphatase assay; inhibition, % at 13.3 µM; in the data active means inhibition above about 60%
procasp3 activ – activators of human procaspase-3 D3A mutant, primary screen, biochemical, absorbance, PC-3 D3A mutant, single concentration. recombinant procaspase-3 D3A, Ac-DEVD-pNA absorbance 405 nm. activation, % at 8.5 µM. hit rate 0.11% among 330,000;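 active means activation above the mean of all tested compounds plus 3 SD, cut at about 21% in these data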;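 further: 0% = DMSO alone and 100% = DMSO wells spiked with extra 5 µM PC-3 D3A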
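Assay system: Procaspase-3 D3A mutant, all three cleavage aspartates alanine. Buffer or medium: Zinc-free HEPES saline buffer with Triton X-100. Times: 1 h compound preincubation, 2 h substrate hydrolysis at 25 °C. Measured by: 405 nm absorbance of p-nitroaniline, reads at 0 and 120 min. Read-out basis: percent activation relative to control range. Replicates: singlicate.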
procasp7 counter – procaspase-7 activators, primary screen, counter-screen for procaspase-3 activator project, biochemical, absorbance, HTS, human; activation, % at 8.5 µM; Caspase-7 (Homo sapiens), P55210; recombinant procaspase-7, Ac-DEVD-pNA absorbance 405 nm; D23A/D198A/D206A triple mutant, cannot self-cleave; scale: DMSO 0, 5 µM enzyme 100; hit rate 0.093% among 330,000;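 active means percent activation above the screen-wide mean plus 3 SD, cut at about 25% in these data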
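Assay system: Uncleavable procaspase-7 mutant enzyme / Input: 2 µM procaspase-7 mutant as dispensed / Dosing: single nominal 8.5 µM compound dose, 0.8% DMSO final / Timing: 1 h enzyme–compound preincubation and 2 h substrate reaction, both 25 °C / Detection: p-Nitroaniline absorbance at 405 nm, read at 0 and 120 min / Replication: singlicate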
IDE cell activ – human IDE activators in live cells, primary screen, fluorescence polarization, HEK cells, FAbeta-B substrate. FAbeta-B cleavage; 0% vehicle, 100% cell-free pure enzyme wells. activation, % at 5.96 µM. hit rate 0.073% among 340,000. AID 493087, 2011;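 active means activation above the mean of all tested compounds plus 3 SD, set per screening campaign, cut at about 17% in these data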
An asterisk follows results filed as active. Rows were chosen to be rich in hits. Some 1.9% of all compounds tested hit in one or more screens of this group.

What do the screens show for `COc1cc(/C=C/C(=O)c2c(O)cc(C)oc2=O)cc(OC)c1O`?
IDE cell inh: 12.7; UBC13 polyUb: -14.5; PHOSPHO1 inh: 79.9*; procasp3 activ: -15.5; procasp7 counter: -17.6; IDE cell activ: -12.8

Results for CC1=C(SCCC#N)S/C(=C2\SC(C)=C(SCCC#N)S2)S1 ?
IDE cell inh: 3.0; UBC13 polyUb: -1.9; PHOSPHO1 inh: 95.2*; procasp3 activ: -20.0; procasp7 counter: -27.2; IDE cell activ: -12.7

How did CCOc1ccc(N2C(=O)c3cccnc3C2Nc2ccc(Cl)cc2)cc1 (stereo unspecified) do in these assays?
IDE cell inh: 2.5; UBC13 polyUb: 3.0; PHOSPHO1 inh: 56.5; procasp3 activ: 6.6; procasp7 counter: 11.5; IDE cell activ: -2.1

Results for CCc1cc(-c2n[nH]c(=S)n2-c2cccc(C)c2)cs1 ?
IDE cell inh: 1.6; UBC13 polyUb: -5.1; PHOSPHO1 inh: 92.4*; procasp3 activ: -17.7; procasp7 counter: -31.3; IDE cell activ: -20.7

How did C[C@H](CO)N1C[C@H](C)[C@@H](CN(C)C(=O)Nc2ccc(C(F)(F)F)cc2)Oc2ccc(NC(=O)Cc3ccccc3)cc2C1=O do in these assays?
IDE cell inh: 7.0; UBC13 polyUb: 4.9; procasp3 activ: 5.1; procasp7 counter: -10.8; IDE cell activ: 0.1

What do the screens show for `COc1ccccc1CNC(=O)COC(=O)c1ccc(C)c(S(=O)(=O)N2CCOCC2)c1`?
IDE cell inh: 1.5; UBC13 polyUb: 0.7; procasp3 activ: 5.7; procasp7 counter: 7.1; IDE cell activ: 4.4

How did O=C(C1CCCO1)N1CCN(Cc2c(O)ccc3ccccc23)CC1 (stereo unspecified) do in these assays?
IDE cell inh: 7.7; UBC13 polyUb: 8.6; PHOSPHO1 inh: 104.3*; procasp3 activ: -26.3; procasp7 counter: -27.7; IDE cell activ: -1.3

How did Cn1ccnc1SCC(=O)c1cc2ccccc2o1 do in these assays?
IDE cell inh: 10.9; UBC13 polyUb: -7.9; PHOSPHO1 inh: 91.4*; procasp3 activ: 0.0; procasp7 counter: -7.5; IDE cell activ: -3.0

Results for COCCn1c(N)c(C(=O)NCC2CCCO2)c2nc3ccccc3nc21 (stereo unspecified) ?
IDE cell inh: -0.6; UBC13 polyUb: -1.0; PHOSPHO1 inh: 2.3; procasp3 activ: -11.2; procasp7 counter: -22.2; IDE cell activ: -6.2

Results for Cc1cc(=O)oc2cc(OC(=O)c3ccccc3)ccc12 ?
IDE cell inh: 2.8; UBC13 polyUb: 6.5; PHOSPHO1 inh: -9.0; procasp3 activ: -4.8; procasp7 counter: -4.3; IDE cell activ: 4.4

What do the screens show for `CCOC(=O)c1ccc(NS(=O)(=O)c2ccc3[nH]c(=O)[nH]c3c2)cc1`?
IDE cell inh: -4.0; UBC13 polyUb: -2.0; PHOSPHO1 inh: 63.2*; procasp3 activ: -5.7; procasp7 counter: -4.3; IDE cell activ: 0.7

Results for Cc1cc(-c2n[nH]c(=S)n2-c2ccccc2C)cs1 ?
IDE cell inh: 2.6; UBC13 polyUb: 7.9; PHOSPHO1 inh: -26.5; procasp3 activ: -13.4; procasp7 counter: -10.3; IDE cell activ: -3.6

Results for CCc1nn(C)c(-c2n[nH]c(=S)n2N)c1Cl ?
IDE cell inh: 4.7; UBC13 polyUb: 13.1; PHOSPHO1 inh: 62.0*; procasp3 activ: -2.2; procasp7 counter: -2.0; IDE cell activ: 2.0

How did CN1C(=O)C(=C2CCCCCC2)SC1=S do in these assays?
IDE cell inh: -5.6; UBC13 polyUb: -0.8; PHOSPHO1 inh: 6.1; procasp3 activ: -1.7; procasp7 counter: -1.0; IDE cell activ: -2.9

How did CC(C)(C)NC(=O)C1CCC(CNS(=O)(=O)c2cccc3nsnc23)CC1 (stereo unspecified) do in these assays?
IDE cell inh: 1.0; UBC13 polyUb: -8.7; PHOSPHO1 inh: 58.3; procasp3 activ: 13.3; procasp7 counter: -3.6; IDE cell activ: 5.4

How did Cc1cc(C)cc(NC(=O)Cc2ccc(S(=O)(=O)N3CCCC3)s2)c1 do in these assays?
IDE cell inh: 5.9; UBC13 polyUb: 11.0; procasp3 activ: -0.1; procasp7 counter: -2.0; IDE cell activ: 5.3

What do the screens show for `O=C(Nc1nnc(-c2ccco2)s1)c1ccccc1`?
IDE cell inh: 2.8; UBC13 polyUb: -2.0; PHOSPHO1 inh: 73.5*; procasp3 activ: -1.2; procasp7 counter: -7.7; IDE cell activ: -1.5

How did CCOC(=O)c1sc2nc(N3CCOCC3)c3c(c2c1N)CCCC3 do in these assays?
IDE cell inh: -6.2; UBC13 polyUb: 13.3; PHOSPHO1 inh: -4.2; procasp3 activ: -4.5; procasp7 counter: -5.6; IDE cell activ: -0.4

How did COc1ccc(CC(=O)NNC(=S)Nc2ccc(Br)cc2)cc1 do in these assays?
IDE cell inh: 6.3; UBC13 polyUb: -3.2; PHOSPHO1 inh: 97.6*; procasp3 activ: -5.0; procasp7 counter: -4.1; IDE cell activ: -4.4

How did Cc1cccc(NC(=O)C2CC(=O)n3cnnc3S2)c1 (stereo unspecified) do in these assays?
IDE cell inh: 3.5; UBC13 polyUb: -3.1; PHOSPHO1 inh: 95.4*; procasp3 activ: -20.9; procasp7 counter: -33.8; IDE cell activ: -4.8

Results for Cc1nc2ccc(-c3ccccc3)cc2o1 ?
IDE cell inh: -3.2; UBC13 polyUb: 2.9; PHOSPHO1 inh: 79.2*; procasp3 activ: -7.9; procasp7 counter: -2.4; IDE cell activ: -3.0

How did COc1ccccc1-c1nc(SCC(=O)Nc2cc(C)on2)c2c(=O)n(C)c(=O)n(C)c2n1 do in these assays?
IDE cell inh: -0.3; UBC13 polyUb: 12.9; PHOSPHO1 inh: 65.4*; procasp3 activ: -3.8; procasp7 counter: 13.3; IDE cell activ: 3.5

How did CSC1=NS(=O)(=O)c2c(C)nn(C)c2S1 do in these assays?
IDE cell inh: 15.2; UBC13 polyUb: 1.3; PHOSPHO1 inh: 90.4*; procasp3 activ: -29.8; procasp7 counter: -35.5; IDE cell activ: -34.0

Results for Cc1nn(CC(=O)NCC(C)c2ccccc2)c(=O)c2cccn12 (stereo unspecified) ?
IDE cell inh: 7.6; UBC13 polyUb: 2.3; PHOSPHO1 inh: -4.1; procasp3 activ: -2.7; procasp7 counter: -3.8; IDE cell activ: -2.7

How did CCc1ccc2c(CN(C)Cc3ccc(OC(F)F)c(OC)c3)cc(=O)oc2c1 do in these assays?
IDE cell inh: -0.9; UBC13 polyUb: -7.0; PHOSPHO1 inh: -54.5; procasp3 activ: -0.9; procasp7 counter: -6.2; IDE cell activ: -4.8

What do the screens show for `N#CCCN(C(=O)COC(=O)c1ccc2c(=O)n3c(nc2c1)CCC3)c1ccccc1`?
IDE cell inh: 1.8; UBC13 polyUb: -0.8; PHOSPHO1 inh: 24.3; procasp3 activ: 9.3; procasp7 counter: 3.5; IDE cell activ: 0.1

How did CCCCN(CCCC)CCNC(=O)c1cn(CC)c2ccc(S(=O)(=O)N3CCc4ccccc4C3)cc2c1=O do in these assays?
IDE cell inh: -0.8; UBC13 polyUb: 14.9; PHOSPHO1 inh: 18.4; procasp3 activ: 5.3; procasp7 counter: 2.5; IDE cell activ: 7.1

How did CN(CC(=O)Nc1cccc(S(=O)(=O)N2CCOCC2)c1)CC(=O)Nc1ccc(Cl)c(C(F)(F)F)c1 do in these assays?
IDE cell inh: 0.7; UBC13 polyUb: 7.2; procasp3 activ: -4.9; procasp7 counter: 0.3; IDE cell activ: -4.4

Screens: PubChem, several laboratories
